# Assays:
# [1] = system: Candida tropicalis; test: Antifungal activity against Candida tropicalis after 48 hrs by NCCLS method; format: functional
# How it was run: (§1)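 NCCLS yeast broth dilution; inocula from 48 h, 35 °C Sabouraud agar cultures diluted to 10⁶ CFU/mL; compounds from 10 mg/mL DMSO stock serially diluted in RPMI-1640, added to equal volume of fungal suspension in round-bottom microplates; incubated 35 °C for 48–72 h; MIC in duplicate.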
# [2] = system: Stenotrophomonas maltophilia; test: Antibacterial activity against Stenotrophomonas maltophilia after 18 to 24 hrs by broth microdilution method; format: functional
# How it was run: (§2)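 Broth microdilution per CLSI; compounds dissolved in DMSO at 10 mg/mL stock, serially diluted in Mueller Hinton Broth, mixed with equal volume of bacterial inoculum (final […]); incubated 37 °C for 18–24 h; MIC taken as lowest concentration preventing visible growth; duplicate determinations.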
# [3] = system: Enterobacter cloacae; test: Antibacterial activity against Enterobacter cloacae after 18 to 24 hrs by broth microdilution method; format: functional; how it was run: as §2
# [4] = system: Enterococcus faecalis; test: Antibacterial activity against Enterococcus faecalis after 18 to 24 hrs by broth microdilution method; format: functional; how it was run: as §2
# [5] = system: Staphylococcus epidermidis; test: Antibacterial activity against Staphylococcus epidermidis after 18 to 24 hrs by broth microdilution method; format: functional; how it was run: as §2
# [6] = system: Mycobacterium tuberculosis; test: Antimycobacterial activity against Mycobacterium tuberculosis H37Ra by twofold agar dilution method; format: functional
# How it was run: (§3)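 Strains grown in Middlebrook 7H11 with OADC. Suspensions at McFarland 1 turbidity were diluted 1:10, 1:100 and 1:10,000 in Middlebrook 7H9. These were inoculated onto duplicate Middlebrook 7H11 plates containing serial concentrations of compound.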
# [7] = system: Escherichia coli; test: Antibacterial activity against Escherichia coli after 18 to 24 hrs by broth microdilution method; format: functional; how it was run: as §2
# [8] = system: Mycolicibacterium smegmatis; test: Antimycobacterial activity against Mycobacterium smegmatis MC2 155 after 72 hrs by broth microdilution method; format: functional; details: str. MC2 155, 72 h
# How it was run: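 Strains were pre-grown in Middlebrook 7H11 with OADC. The microdilution assay ran in sealed 96-well plates at 37 °C and was read after 72 h for M. smegmatis mc²155 and after 7 days for M. bovis BCG.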
# [9] = system: Staphylococcus aureus; test: Antibacterial activity against Staphylococcus aureus after 18 to 24 hrs by broth microdilution method; format: functional; how it was run: as §2
# [10] = system: Candida albicans; test: Antifungal activity against Candida albicans after 48 hrs by NCCLS method; format: functional; how it was run: as §1
# [11] = system: Mycobacterium tuberculosis; test: Antimycobacterial activity against Mycobacterium tuberculosis H37Rv by twofold agar dilution method; format: functional; how it was run: as §3
# [12] = system: Klebsiella pneumoniae; test: Antibacterial activity against Klebsiella pneumoniae after 18 to 24 hrs by broth microdilution method; format: functional; how it was run: as §2
# [13] = system: Pseudomonas aeruginosa; test: Antibacterial activity against Pseudomonas aeruginosa after 18 to 24 hrs by broth microdilution method; format: functional; how it was run: as §2
# [14] = system: Acinetobacter baumannii; test: Antibacterial activity against Acinetobacter baumannii after 18 to 24 hrs by broth microdilution method; format: functional; how it was run: as §2
# [15] = Cytotoxicity against human MT4 cells after 96 hrs by MTT assay; format: cell-based
# How it was run: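 Exponentially growing MT-4 cells (CD4+ T-cells carrying integrated HTLV-1) seeded at 1 × 10⁵ cells/mL in RPMI-1640 with 10% FCS, penicillin and streptomycin; exposed to serial compound dilutions at 37 °C, humidified 5% CO₂; viability read by MTT after 96 h; CC50 derived.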
SMILES,MIC [1] [µg/mL],MIC [2] [µg/mL],MIC [3] [µg/mL],MIC [4] [µg/mL],MIC [5] [µg/mL],MIC [6] [µg/mL],MIC [7] [µg/mL],MIC [8] [µg/mL],MIC [9] [µg/mL],MIC [10] [µg/mL],MIC [11] [µg/mL],MIC [12] [µg/mL],MIC [13] [µg/mL],MIC [14] [µg/mL],CC50 at 96 h [15] [µg/mL]
C=CCn1cc(C(=O)OCC)c(=O)c2ccc3c(nnn3Cc3ccccc3)c21,> 64,> 64,> 64,> 64,> 64,> 128,> 64,> 128,> 64,> 64,64,> 64,> 64,> 64,–
Cn1cc(C(=O)O)c(=O)c2ccc3c(nnn3C)c21,> 64,> 64,> 64,> 64,> 64,0.5,> 64,5,> 64,> 64,0.5,> 64,> 64,> 64,> 100
CCCCn1cc(C(=O)OCC)c(=O)c2ccc3c(nnn3Cc3ccccc3)c21,> 64,> 64,> 64,> 64,> 64,32,> 64,> 128,> 64,> 64,64,> 64,> 64,> 64,–
C=C(C)Cn1cc(C(=O)OCC)c(=O)c2ccc3c(nnn3C)c21,> 64,> 64,> 64,> 64,> 64,> 128,> 64,> 128,> 64,> 64,64,> 64,> 64,> 64,–
CO[C@H]1/C=C/O[C@@]2(C)Oc3c(C)c(O)c4c(O)c(c(/C=N/N5CCN(C)CC5)c(O)c4c3C2=O)NC(=O)/C(C)=C\C=C\[C@H](C)[C@H](O)[C@@H](C)[C@@H](O)[C@@H](C)[C@H](OC(C)=O)[C@@H]1C [RIFAMPIN],–,–,–,–,–,≤ 0.06,–,8,–,–,< 0.5,–,–,–,–
Cn1nnc2c3c(ccc21)c(=O)c(C(=O)O)cn3C(C)(C)C,> 64,> 64,> 64,> 64,> 64,8,> 64,32,> 64,> 64,16,> 64,> 64,> 64,> 100
CCOC(=O)c1cn(CC)c2c(ccc3c2nnn3Cc2ccccc2)c1=O,> 64,> 64,> 64,> 64,> 64,> 128,> 64,> 128,> 64,> 64,64,> 64,> 64,> 64,–
CCCCn1cc(C(=O)O)c(=O)c2ccc3c(nnn3Cc3ccccc3)c21,> 64,> 64,> 64,> 64,> 64,64,> 64,> 128,> 64,> 64,64,> 64,> 64,> 64,–
CCOC(=O)c1cn(CC2CC2)c2c(ccc3c2nnn3C)c1=O,> 64,> 64,> 64,> 64,> 64,> 128,> 64,> 128,> 64,> 64,64,> 64,> 64,> 64,–
CCn1cc(C(=O)O)c(=O)c2ccc3c(nnn3Cc3ccccc3)c21,> 64,> 64,> 64,> 64,> 64,8,> 64,64,> 64,> 64,64,> 64,> 64,> 64,–
CC[C@@H](CO)NCCN[C@@H](CC)CO [ETHAMBUTOL],–,–,–,–,–,4,–,0.5,–,–,5,–,–,–,–

# From ChEMBL document CHEMBL1649406, “Synthesis and anti-mycobacterial activities of triazoloquinolones” (Eur J Med Chem, 2011)
